# According to PubChem BioAssay AID719 (SRMLSC, 2007):
# The campaign covered roughly 85,000 compounds. About 940 (1.1%) were called active.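 How the source made its calls: active means viability at or below 50% in the single dose screen; inactive means viability above 50%.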 Only a selection was taken, and actives are over-represented in it overall.
# Assay: antiproliferative effect on LL 47 fibroblasts – human, LL 47 cells, CellTiter-Glo luminescence, primary screen (AID 719);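 further: compound exposure lasted 72 h before the ATP readout; 100% = median luminescence of untreated cell-only wells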
# Conditions: LL 47 human lung fibroblast viability, ATP luminescence; at 10 µM; stronger effect = lower value
# How it was run: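 Test system: LL 47 human lung fibroblasts / Quantity: 1,150 cells in each well / Medium: IMEM growth medium with 15% fetal bovine serum / Incubation: 72 h compound exposure at 37 °C after overnight plating / Detection: CellTiter-Glo luminescence measuring cellular ATP / Read-out: % viability versus median cells-only luminescence / Benchmarks: cell-only wells, no compound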
row,SMILES,viability
1,CCN1CCN(C(c2cccnc2)c2cc(Cl)c3cccnc3c2O)CC1 (stereo unspecified),75.3% (inactive)
2,CCCCNS(=O)(=O)c1ccc(S(=O)(=O)n2cnc3ccccc32)cc1,107% (inactive)
3,CCn1c(=O)c(=O)n(CC)c2cc(S(=O)(=O)N3CCc4ccccc43)ccc21,70.5% (inactive)
4,CCCc1[nH]nc2c1C(c1ccc(Br)s1)C(C#N)=C(N)O2 (stereo unspecified),33.5% (active)
5,c1ccc(-c2nc(NCc3ccco3)c3ccccc3n2)cc1,95.9% (inactive)
6,Cc1ccc(OCC(=O)Nc2ccc(-c3nnc(-c4ccco4)o3)cc2)cc1,91.8% (inactive)
7,Cn1c(C(=O)NCCN2CCc3ccccc3C2)cc2c(=O)[nH]c3ccccc3c21,93.3% (inactive)
8,CN(Cc1ccccc1)C(=O)COc1ccccc1,104% (inactive)
9,Cc1ccc(-n2c(SCC(=O)Nc3ccc4c(c3)OCO4)nnc2-c2ccoc2C)cc1,99% (inactive)
10,Cc1cc(=O)oc2cc(NC(=O)C3CC(=O)N(Cc4ccccc4)C3)ccc12 (stereo unspecified),103% (inactive)
11,COC(=O)c1sc(NC(=O)c2ccc(OC)cc2OC)nc1C,91.9% (inactive)
12,OCCCN1c2ccccc2Nc2nnc(-c3ccccc3)cc21,89.3% (inactive)
13,C=C1c2cc(CC)ccc2NC(=O)N1c1ccc(C)cc1,102% (inactive)
14,Cc1ccc(NC(=O)CCN2CCc3ccccc3C2)cc1,94.5% (inactive)
15,CCOC(=O)N1CCN(C(=O)c2n[nH]c(=O)c3ccccc23)CC1,97.5% (inactive)
16,Cc1ccc(-c2noc(CSc3nnc(-c4ccncc4)n3-c3ccc(F)cc3)n2)cc1,80.8% (inactive)
17,Cc1cccc(N2CCN(C(=O)c3cnn4c(C(F)F)cc(-c5ccccc5)nc34)CC2)c1C,87.9% (inactive)
18,Cc1ccc(OCC(=O)N/N=C\c2ccco2)c(C)c1,108% (inactive)
19,COc1ccc(NC(=O)CCN2CCCC2)c(OC)c1,104% (inactive)
20,Cc1cc(C)c2c(n1)nn1c(N3CCOCC3)cc(C)nc21,82.4% (inactive)
21,CCOc1ccccc1NC(=O)C1CCCN(C(=O)Nc2ccccc2)C1 (stereo unspecified),106% (inactive)
22,Cc1ccc(-n2c(SCC(=O)NCc3ccc4c(c3)OCO4)nnc2-c2cccnc2)c(C)c1,95.8% (inactive)
23,COc1ccccc1Nc1nc(N)nc(CN(C)C2CCCCC2)n1,94.3% (inactive)
24,COc1cccc(NC(=O)Cc2ccc(C)cc2)c1,91.5% (inactive)

row,SMILES,viability
1,Cc1cc(=O)oc2cc(OCC3CC(c4ccccc4Cl)=NO3)ccc12 (stereo unspecified),47.8% (active)
2,Cc1cc(NC(=O)CSc2nc(C(C)C)nc3sc4c(c23)CCC(C)C4)no1 (stereo unspecified),10.9% (active)
3,Cc1ccc(N(Cc2ccc(C(=O)Nc3ccccc3C(=O)NCc3ccco3)cc2)S(C)(=O)=O)cc1C,97% (inactive)
4,Cc1ccc(CN(C(=O)c2sc3ccccc3c2Cl)C2CCS(=O)(=O)C2)cc1 (stereo unspecified),89.4% (inactive)
5,O=C1Nc2ccccc2C12Nc1ccccc1S2 (stereo unspecified),92.1% (inactive)
6,CCOc1ccc2c(c1)C(c1ccc(C)cc1)=NNC(c1ccc(C)cc1)=N2,75.9% (inactive)
7,CCn1c(/C=C/c2ccc([N+](=O)[O-])o2)nc2ccccc2c1=O,9.18% (active)
8,COc1ccc(CC(=O)Nc2ccc(-c3nnc(-c4ccc(C)cc4)o3)cc2)cc1,30.9% (active)
9,CCc1ccc2c(c1)C1(NN=C(c3ccccc3)S1)C(=O)N2 (stereo unspecified),32.1% (active)
10,COC(=O)c1ccccc1Sc1c(/C=N/OCc2ccc(Cl)cc2)c(C(F)(F)F)nn1C,92.7% (inactive)
11,Cc1ccc(/C=N/NC(=O)C2=NNC(c3ccccc3)(c3ccccc3)C2)c(O)c1,19.2% (active)
12,O=C(CCS(=O)(=O)c1ccccc1)Nc1nc2c(s1)CCCC2,47.7% (active)
13,O=C(CSc1nnc(Cc2ccccc2)n1-c1ccccc1)N1CCOCC1,109% (inactive)
14,CCOC(=O)c1sc(NC(=O)c2ccncc2)nc1C,98.9% (inactive)
15,Cc1nc2ccc(C(=O)O)cc2[nH]1,104% (inactive)
16,CC(C)C(=O)NC(NC(=S)NC1CCS(=O)(=O)C1)C(Cl)(Cl)Cl (stereo unspecified),104% (inactive)
17,O=C(c1ccccc1Oc1ccccc1)N1CCN(c2ccc(F)cc2)CC1,99.7% (inactive)
18,Cc1cc(C)c2c(n1)nn1c(N3CCN(c4cccc(Cl)c4)CC3)cc(C)nc21,36.8% (active)
19,CCOc1ccc(NS(=O)(=O)c2ccc(OCC(=O)NCCCOC)cc2)cc1,40.2% (active)
20,CC1CN(S(=O)(=O)c2ccccc2)C(C)CN1S(=O)(=O)c1ccccc1 (stereo unspecified),93.9% (inactive)
21,Cc1ccc(Nc2nnc(SCc3ccccc3)s2)cc1,102% (inactive)
22,COc1cccc2cc(C(=O)N3CCN(C(=O)c4ccccc4)CC3)c(=O)oc12,92.4% (inactive)
23,O=C(Nc1ccccc1-c1nnn(CC(=O)N2CCCc3ccccc32)n1)c1cccc(Cl)c1,52.5% (inactive)
24,Cc1ccc(C(=O)NCC2CCCO2)o1 (stereo unspecified),101% (inactive)

row,SMILES,viability
1,COC(=O)c1cc(OC)ccc1-c1ccc(OC)cc1,90.1% (inactive)
2,CN(C)CCNC(CC(=O)Nc1ccc(Cl)c(Cl)c1)C(=O)O (stereo unspecified),102% (inactive)
3,Oc1c(CN2CCN(c3ccc(F)cc3)CC2)cc(Cl)c2cccnc12,22.4% (active)
4,CC(=O)c1cccc(NC(=O)Nc2ccc(C)cc2)c1,109% (inactive)
5,COc1ccccc1N1CCN(Cc2nnnn2CCc2ccccc2)CC1,101% (inactive)
6,C/C(=N\NC(=O)c1nc(C)cc(C)n1)c1ccccc1,106% (inactive)
7,Cc1nc(SCC(=O)Nc2cc(C)on2)c2c(C)c(C)sc2n1,99.4% (inactive)
8,Cc1ccc(NC(=O)N2CCC(c3nc4c(nnn4Cc4c(F)cccc4Cl)c(=O)[nH]3)CC2)cc1,95% (inactive)
9,COc1ccc(N(CC(=O)NC2CCCCC2)C(=O)CNC(=O)c2ccco2)c(OC)c1,96.4% (inactive)
10,COCCn1c(SCc2nnc(-c3ccc(OC)c(OC)c3)o2)nc2sc3c(c2c1=O)CCC3,99.8% (inactive)
11,Cc1cc2c(c(=O)n1Cc1ccco1)C(c1ccccc1)C(C#N)=C(N)O2 (stereo unspecified),107% (inactive)
12,COc1ccc(-c2nnc(SCc3cccnc3)o2)cc1,105% (inactive)
13,COc1ccc(NC(=O)/C(Cl)=C(/Cl)S(=O)Cc2ccc(C)cc2)cn1 (stereo unspecified),1.6% (active)
14,COc1ccccc1NC1=NC2(CCCC2)N=C(N)N1,93% (inactive)
15,O=C(C(NS(=O)(=O)c1cccc2nsnc12)c1ccccc1)N1CCN(c2ccccc2)CC1 (stereo unspecified),94.9% (inactive)
16,Oc1c(Cl)cc(Cl)c(Cl)c1Cc1c(O)c(Cl)cc(Cl)c1Cl,46.4% (active)
17,CC1(C)NC(=O)N(CCCCSc2ccc(Cl)cc2)C1=O,95% (inactive)
18,COc1ccccc1N1CCN(C(=O)CN(Cc2ccc(Cl)cc2)S(C)(=O)=O)CC1,98.3% (inactive)
19,CC(C)N1C(=S)SC(C)(C)C1n1oc(=O)n(-c2ccc(Cl)c(Cl)c2)c1=O (stereo unspecified),87.5% (inactive)
20,CS(=O)(=O)n1nc(-c2ccccc2)nc1NCc1ccco1,105% (inactive)
21,N#CC1=C(N)Oc2c(sc3ccccc23)C1c1ccco1 (stereo unspecified),20.2% (active)
22,COc1ccc(C(=O)Nc2ccc(F)cc2F)cc1,99.5% (inactive)
23,CCC(c1nnnn1C(C)(C)C)N(Cc1cc2cccc(C)c2n2nnnc12)C1CCCC1 (stereo unspecified),95.7% (inactive)
24,CN1CCN(CC(=O)Nc2sc3c(c2C#N)CCC(C(C)(C)C)C3)CC1 (stereo unspecified),2.62% (active)

row,SMILES,viability
1,CC(=O)NC1=NN(C(C)=O)C(C)(c2ccc(Cl)s2)S1 (stereo unspecified),67.1% (inactive)
2,Cc1cc(C)c2c(n1)nn1c(-n3ccnc3)cc(C)nc21,101% (inactive)
3,CCOC(=O)c1c(N=CN(C)C)c(C#N)c2n1CCCC2,98.2% (inactive)
4,CC(=O)c1sc(NC(=O)c2ccc(C)cc2)nc1C,105% (inactive)
5,CCOC(=O)c1sc(C)c2c1NC(C)(c1cccc3ccccc13)NC2=O (stereo unspecified),78.7% (inactive)
6,CC(C)c1nc2ccc(C(=O)O)cc2[nH]1,98.8% (inactive)
7,CC1=CC(C)(C)Nc2ccc(OC(=O)CN3C(=O)C4CCCCC4C3=O)cc21 (stereo unspecified),39.7% (active)
8,O=C(/C=C/NNC(=O)c1cccc(Br)c1)c1ccccc1,80.9% (inactive)
9,Cc1cccc2nc(CSc3nc4[nH]ncc4c(=O)n3-c3cccc(Cl)c3)cc(=O)n12,68.1% (inactive)
10,Cc1ccc(NC(=S)NC(NC(=O)Cc2cccc3ccccc23)C(Cl)(Cl)Cl)cc1 (stereo unspecified),49.6% (active)
11,Cc1cc(Cl)c(S(=O)(=O)N(C)C)cc1OCC(N)=O,101% (inactive)
12,COC(=O)c1cc2nc(-c3ccccc3)cc(C(F)(F)F)n2n1,97.7% (inactive)
13,COc1ccc(C)cc1S(=O)(=O)NCCc1ccccc1,97.6% (inactive)
14,COc1ccccc1NC1=NC(c2ccc(Cl)cc2)N=C(N)N1 (stereo unspecified),45.8% (active)
15,CCCCC(C(=O)OCC(=O)c1ccc(OC)cc1)N1C(=O)c2ccccc2C1=O (stereo unspecified),93.2% (inactive)
16,Cc1cc(Br)ccc1NC(=O)C1CCCO1 (stereo unspecified),91.1% (inactive)
17,Fc1ccccc1/C=C1\CCCC2=C1Nc1ncnn1C2c1ccccc1F (stereo unspecified),3.89% (active)
18,CC1=NN(/C(=N\c2nnc(C)s2)Nc2ccccc2)[C@H](c2ccc(C)cc2)S1,89.1% (inactive)
19,CC(=O)Oc1cc2c(C(=O)NCCN3CCOCC3)c(C)oc2c2ccccc12,8.08% (active)
20,Cc1ccoc1C(=O)Nc1cccc(Oc2ccccc2)c1,103% (inactive)
21,CCCn1nnc2sc3c(c2c1=O)CCC(C)C3 (stereo unspecified),88.2% (inactive)
22,Cc1nc2ccccc2c(=O)n1CCCn1ccnc1,100% (inactive)
23,Cc1cc(SCC(=O)c2ccccc2)nc(SCC(=O)c2ccccc2)n1,102% (inactive)
24,CC(=O)Oc1ccc(NC(=O)CCC2CCCCC2)c(C(=O)O)c1,93.2% (inactive)
